Source: ChEMBL document CHEMBL4689842, “EUbOPEN Chemogenomics Library wave 1” (2021)

System: HEK-293T
Experiment: Multiplex assay against HEK293T;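 for Population Tubulin-Different-Phenotype (%): share of the cells with healthy nuclei that show this phenotype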
Type: toxicity, cell-based
Conditions: human
In short: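 Hoechst33342, BioTracker Green Microtubule Cytoskeleton Dye, MitoTracker Red and Annexin V Alexa Fluor 680 were added to live cells at seeding, and imaging on a CQ1 microscope at 37°C and 5% CO2 followed compound addition. Gating by CellPathfinder machine learning separated cells into Hoechst high-intensity objects or normal cells, then normal cells into healthy, pyknosed or fragmented nuclei, then pyknosed cells into mitotic or apoptotic. Per cents of healthy-nucleus cells are reported for the tubulin, mitochondrial-mass and membrane-permeability phenotypes.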

[1] = 12 h, 1 µM, compound concentration 1 uM, replicate 1
[2] = 12 h, 1 µM, compound concentration 1 uM, replicate 2
[3] = 12 h, 10 µM, compound concentration 10 uM, replicate 1
[4] = 12 h, 10 µM, compound concentration 10 uM, replicate 2
[5] = 24 h, 1 µM, compound concentration 1 uM, replicate 1
[6] = 24 h, 1 µM, compound concentration 1 uM, replicate 2
[7] = 24 h, 10 µM, compound concentration 10 uM, replicate 1
[8] = 24 h, 10 µM, compound concentration 10 uM, replicate 2
[9] = 48 h, 1 µM, compound concentration 1 uM, replicate 1
[10] = 48 h, 1 µM, compound concentration 1 uM, replicate 2
[11] = 48 h, 10 µM, compound concentration 10 uM, replicate 1
[12] = 48 h, 10 µM, compound concentration 10 uM, replicate 2

SMILES: O=C(Nc1cccnn1)N1CCC(=Cc2cccc(Oc3ccc(C(F)(F)F)cn3)c2)CC1
- Population Apoptotic (%) [1]: 22%
- Population Fragmented Nuclei (%) [1]: 20%
- Population Healthy Nuclei (%) [1]: 46%
- Population Hoechst High Intensity Objects (%) [1]: 16%
- Population Membrane Permeable-Phenotype (%) [1]: 10%
- Population Mitochondria Different-Phenotype (%) [1]: 17%
- Population Mitotic Cells (%) [1]: 77%
- Population Normal (%) [1]: 83%
- Population Pyknosed Nuclei (%) [1]: 33%
- Population Tubulin-Different-Phenotype (%) [1]: 29%
- Total Cell Count [1]: 578
- Population Apoptotic (%) [2]: 17%
- Population Fragmented Nuclei (%) [2]: 5%
- Population Healthy Nuclei (%) [2]: 83%
- Population Hoechst High Intensity Objects (%) [2]: 9%
- Population Membrane Permeable-Phenotype (%) [2]: 7%
- Population Mitochondria Different-Phenotype (%) [2]: 30%
- Population Mitotic Cells (%) [2]: 82%
- Population Normal (%) [2]: 90%
- Population Pyknosed Nuclei (%) [2]: 11%
- Population Tubulin-Different-Phenotype (%) [2]: 62%
- Total Cell Count [2]: 1415
- Population Apoptotic (%) [3]: 30%
- Population Fragmented Nuclei (%) [3]: 13%
- Population Healthy Nuclei (%) [3]: 67%
- Population Hoechst High Intensity Objects (%) [3]: 9%
- Population Membrane Permeable-Phenotype (%) [3]: 3%
- Population Mitochondria Different-Phenotype (%) [3]: 4%
- Population Mitotic Cells (%) [3]: 69%
- Population Normal (%) [3]: 90%
- Population Pyknosed Nuclei (%) [3]: 18%
- Population Tubulin-Different-Phenotype (%) [3]: 5%
- Total Cell Count [3]: 619
- Population Apoptotic (%) [4]: 8%
- Population Fragmented Nuclei (%) [4]: 7%
- Population Healthy Nuclei (%) [4]: 88%
- Population Hoechst High Intensity Objects (%) [4]: 1%
- Population Membrane Permeable-Phenotype (%) [4]: 1%
- Population Mitochondria Different-Phenotype (%) [4]: 12%
- Population Mitotic Cells (%) [4]: 91%
- Population Normal (%) [4]: 98%
- Population Pyknosed Nuclei (%) [4]: 4%
- Population Tubulin-Different-Phenotype (%) [4]: 6%
- Total Cell Count [4]: 1821
- Population Apoptotic (%) [5]: 31%
- Population Fragmented Nuclei (%) [5]: 16%
- Population Healthy Nuclei (%) [5]: 56%
- Population Hoechst High Intensity Objects (%) [5]: 15%
- Population Membrane Permeable-Phenotype (%) [5]: 12%
- Population Mitochondria Different-Phenotype (%) [5]: 19%
- Population Mitotic Cells (%) [5]: 68%
- Population Normal (%) [5]: 84%
- Population Pyknosed Nuclei (%) [5]: 27%
- Population Tubulin-Different-Phenotype (%) [5]: 54%
- Total Cell Count [5]: 519
- Population Apoptotic (%) [6]: 8%
- Population Fragmented Nuclei (%) [6]: 6%
- Population Healthy Nuclei (%) [6]: 83%
- Population Hoechst High Intensity Objects (%) [6]: 10%
- Population Membrane Permeable-Phenotype (%) [6]: 10%
- Population Mitochondria Different-Phenotype (%) [6]: 30%
- Population Mitotic Cells (%) [6]: 91%
- Population Normal (%) [6]: 89%
- Population Pyknosed Nuclei (%) [6]: 10%
- Population Tubulin-Different-Phenotype (%) [6]: 82%
- Total Cell Count [6]: 1537
- Population Apoptotic (%) [7]: 17%
- Population Fragmented Nuclei (%) [7]: 9%
- Population Healthy Nuclei (%) [7]: 83%
- Population Hoechst High Intensity Objects (%) [7]: 4%
- Population Membrane Permeable-Phenotype (%) [7]: 8%
- Population Mitochondria Different-Phenotype (%) [7]: 2%
- Population Mitotic Cells (%) [7]: 82%
- Population Normal (%) [7]: 95%
- Population Pyknosed Nuclei (%) [7]: 7%
- Population Tubulin-Different-Phenotype (%) [7]: 5%
- Total Cell Count [7]: 783
- Population Apoptotic (%) [8]: 2%
- Population Fragmented Nuclei (%) [8]: 22%
- Population Healthy Nuclei (%) [8]: 74%
- Population Hoechst High Intensity Objects (%) [8]: 3%
- Population Membrane Permeable-Phenotype (%) [8]: 3%
- Population Mitotic Cells (%) [8]: 97%
- Population Normal (%) [8]: 96%
- Population Pyknosed Nuclei (%) [8]: 2%
- Population Tubulin-Different-Phenotype (%) [8]: 8%
- Total Cell Count [8]: 3029

SMILES: CCCn1c(=O)c2[nH]c(-c3cnn(Cc4cccc(C(F)(F)F)c4)c3)nc2n(CC)c1=O [GS 6201]
- Population Apoptotic (%) [1]: 48%
- Population Fragmented Nuclei (%) [1]: 14%
- Population Healthy Nuclei (%) [1]: 15%
- Population Hoechst High Intensity Objects (%) [1]: 18%
- Population Membrane Permeable-Phenotype (%) [1]: 2%
- Population Mitochondria Different-Phenotype (%) [1]: 83%
- Population Mitotic Cells (%) [1]: 51%
- Population Normal (%) [1]: 81%
- Population Pyknosed Nuclei (%) [1]: 69%
- Population Tubulin-Different-Phenotype (%) [1]: 67%
- Total Cell Count [1]: 294
- Population Apoptotic (%) [2]: 9%
- Population Fragmented Nuclei (%) [2]: 7%
- Population Healthy Nuclei (%) [2]: 43%
- Population Hoechst High Intensity Objects (%) [2]: 5%
- Population Membrane Permeable-Phenotype (%) [2]: 10%
- Population Mitochondria Different-Phenotype (%) [2]: 9%
- Population Mitotic Cells (%) [2]: 90%
- Population Normal (%) [2]: 94%
- Population Pyknosed Nuclei (%) [2]: 49%
- Population Tubulin-Different-Phenotype (%) [2]: 22%
- Total Cell Count [2]: 239
- Population Apoptotic (%) [3]: 46%
- Population Fragmented Nuclei (%) [3]: 28%
- Population Healthy Nuclei (%) [3]: 13%
- Population Hoechst High Intensity Objects (%) [3]: 25%
- Population Membrane Permeable-Phenotype (%) [3]: 0%
- Population Mitochondria Different-Phenotype (%) [3]: 80%
- Population Mitotic Cells (%) [3]: 53%
- Population Normal (%) [3]: 74%
- Population Pyknosed Nuclei (%) [3]: 58%
- Population Tubulin-Different-Phenotype (%) [3]: 83%
- Total Cell Count [3]: 316
- Population Apoptotic (%) [4]: 8%
- Population Fragmented Nuclei (%) [4]: 4%
- Population Healthy Nuclei (%) [4]: 45%
- Population Hoechst High Intensity Objects (%) [4]: 2%
- Population Membrane Permeable-Phenotype (%) [4]: 7%
- Population Mitochondria Different-Phenotype (%) [4]: 25%
- Population Mitotic Cells (%) [4]: 91%
- Population Normal (%) [4]: 97%
- Population Pyknosed Nuclei (%) [4]: 49%
- Population Tubulin-Different-Phenotype (%) [4]: 31%
- Total Cell Count [4]: 325
- Population Apoptotic (%) [5]: 52%
- Population Fragmented Nuclei (%) [5]: 19%
- Population Healthy Nuclei (%) [5]: 10%
- Population Hoechst High Intensity Objects (%) [5]: 23%
- Population Membrane Permeable-Phenotype (%) [5]: 0%
- Population Mitochondria Different-Phenotype (%) [5]: 75%
- Population Mitotic Cells (%) [5]: 47%
- Population Normal (%) [5]: 76%
- Population Pyknosed Nuclei (%) [5]: 70%
- Population Tubulin-Different-Phenotype (%) [5]: 66%
- Total Cell Count [5]: 303
- Population Apoptotic (%) [6]: 13%
- Population Fragmented Nuclei (%) [6]: 5%
- Population Healthy Nuclei (%) [6]: 64%
- Population Hoechst High Intensity Objects (%) [6]: 1%
- Population Membrane Permeable-Phenotype (%) [6]: 11%
- Population Mitochondria Different-Phenotype (%) [6]: 12%
- Population Mitotic Cells (%) [6]: 86%
- Population Normal (%) [6]: 98%
- Population Pyknosed Nuclei (%) [6]: 29%
- Population Tubulin-Different-Phenotype (%) [6]: 28%
- Total Cell Count [6]: 288
- Population Apoptotic (%) [7]: 47%
- Population Fragmented Nuclei (%) [7]: 35%
- Population Healthy Nuclei (%) [7]: 18%
- Population Hoechst High Intensity Objects (%) [7]: 24%
- Population Membrane Permeable-Phenotype (%) [7]: 4%
- Population Mitochondria Different-Phenotype (%) [7]: 84%
- Population Mitotic Cells (%) [7]: 52%
- Population Normal (%) [7]: 75%
- Population Pyknosed Nuclei (%) [7]: 46%
- Population Tubulin-Different-Phenotype (%) [7]: 72%
- Total Cell Count [7]: 314
- Population Apoptotic (%) [8]: 17%
- Population Fragmented Nuclei (%) [8]: 3%
- Population Healthy Nuclei (%) [8]: 63%
- Population Hoechst High Intensity Objects (%) [8]: 1%
- Population Membrane Permeable-Phenotype (%) [8]: 8%
- Population Mitochondria Different-Phenotype (%) [8]: 17%
- Population Mitotic Cells (%) [8]: 82%
- Population Normal (%) [8]: 98%
- Population Pyknosed Nuclei (%) [8]: 32%
- Population Tubulin-Different-Phenotype (%) [8]: 35%
- Total Cell Count [8]: 424
- Population Apoptotic (%) [9]: 55%
- Population Fragmented Nuclei (%) [9]: 27%
- Population Healthy Nuclei (%) [9]: 6%
- Population Hoechst High Intensity Objects (%) [9]: 19%
- Population Membrane Permeable-Phenotype (%) [9]: 0%
- Population Mitochondria Different-Phenotype (%) [9]: 29%
- Population Mitotic Cells (%) [9]: 44%
- Population Normal (%) [9]: 80%
- Population Pyknosed Nuclei (%) [9]: 65%
- Population Tubulin-Different-Phenotype (%) [9]: 47%
- Total Cell Count [9]: 303
- Population Apoptotic (%) [10]: 14%
- Population Fragmented Nuclei (%) [10]: 5%
- Population Healthy Nuclei (%) [10]: 81%
- Population Hoechst High Intensity Objects (%) [10]: 3%
- Population Membrane Permeable-Phenotype (%) [10]: 7%
- Population Mitochondria Different-Phenotype (%) [10]: 3%
- Population Mitotic Cells (%) [10]: 85%
- Population Normal (%) [10]: 96%
- Population Pyknosed Nuclei (%) [10]: 13%
- Population Tubulin-Different-Phenotype (%) [10]: 12%
- Total Cell Count [10]: 506
- Population Apoptotic (%) [11]: 53%
- Population Fragmented Nuclei (%) [11]: 44%
- Population Healthy Nuclei (%) [11]: 11%
- Population Hoechst High Intensity Objects (%) [11]: 24%
- Population Membrane Permeable-Phenotype (%) [11]: 0%
- Population Mitochondria Different-Phenotype (%) [11]: 62%
- Population Mitotic Cells (%) [11]: 46%
- Population Normal (%) [11]: 75%
- Population Pyknosed Nuclei (%) [11]: 44%
- Population Tubulin-Different-Phenotype (%) [11]: 59%
- Total Cell Count [11]: 325
- Population Apoptotic (%) [12]: 18%
- Population Fragmented Nuclei (%) [12]: 5%
- Population Healthy Nuclei (%) [12]: 83%
- Population Hoechst High Intensity Objects (%) [12]: 4%
- Population Membrane Permeable-Phenotype (%) [12]: 5%
- Population Mitochondria Different-Phenotype (%) [12]: 8%
- Population Mitotic Cells (%) [12]: 81%
- Population Normal (%) [12]: 95%
- Population Pyknosed Nuclei (%) [12]: 10%
- Population Tubulin-Different-Phenotype (%) [12]: 31%
- Total Cell Count [12]: 739
